pIC50: −log10 of the molar value. Calls of active or inactive are those of the source. No cut-off for these calls is given here. Starred links: 1 amine or outer side, 2 acyl side, 3 side chain; linkers in the order of their positions; H or OH if unused. Positions of bridges follow the written chain, without caps; N, C: chain ends. Non-standard residues stand in square brackets, D forms with d. Residues, ends and D or L forms follow the SMILES beside them. Chains are numbered I, II in the order given. Actinocin(1to9) = Cc1c2oc3c(C)ccc(C(=O)[*:2])c3nc-2c(C(=O)[*:1])c(N)c1=O; NMeV = CN[C@H](C(=O)O)C(C)C; Sar = CNCC(=O)O
How the values were obtained:
HCT-116 [1] = assay: Cytotoxicity against human HCT116 cells after 48 hrs by MTT assay; type: functional, cell-based; settings: HCT-116, 48 h
Procedure, shortened: (§1)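 All four lines kept in RPMI 1640 with 10% FBS, 1% GlutaMAX, penicillin/streptomycin. Cells seeded at (2.5-5.0) × 10^4 per well and held overnight at 37 °C. Compounds added as 2-fold DMSO dilutions, top final concentration 100 µM, 0.5% DMSO final. Triplicates, 48 h, 37 °C, 5% CO2. MTT 1 mg/mL added for 3 h. IC50 is the mean of three replicate experiments.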

Jurkat [2] = assay: Cytotoxicity against human Jurkat T cells after 48 hrs by MTT assay; type: functional, cell-based; procedure, shortened: as §1
MCF7 [3] = assay: Cytotoxicity against human MCF7 cells after 48 hrs by MTT assay; type: functional, cell-based; settings: MCF7, 48 h; procedure, shortened: as §1
CCRF-CEM [4] = assay: Cytotoxicity against human CCRF-CEM cells after 48 hrs by MTT assay; type: functional, cell-based; procedure, shortened: as §1
Jurkat [5] = assay: Induction of apoptosis in human Jurkat T cells assessed as increase in DNA fragmentation at 0.33 uM after 6 hrs by ELISA relative to control; type: functional
Procedure, shortened: (§2)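 Jurkat T cells at 1 × 10^6 cells/mL exposed for 6 h. DNA fragmentation measured as histone-DNA complexes by histone ELISA and expressed as fold increase over untreated cells.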

Jurkat [6] = assay: Induction of apoptosis in human Jurkat T cells assessed as activation of caspase3 at 0.3 uM after 6 hrs relative to control; type: functional
Procedure, shortened: (§3)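 Jurkat T cells at 1 × 10^6 cells/mL treated for 6 h, then centrifuged at 4 °C, washed and homogenized. Caspase-3 activity read with DEVD-AMC substrate at 200 nM. Rate of fluorescence increase normalized to Bradford protein, expressed as fold over untreated cells. Three independent experiments.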

MCF7 [7] = assay: Cytotoxicity against human MCF7 cells at <=100 uM after 48 hrs by MTT assay; type: functional, cell-based; procedure, shortened: as §1
CCRF-CEM [8] = assay: Cytotoxicity against human CCRF-CEM cells at <=100 uM after 48 hrs by MTT assay; type: functional, cell-based; procedure, shortened: as §1
HCT-116 [9] = assay: Cytotoxicity against human HCT116 cells at <=100 uM after 48 hrs by MTT assay; type: functional, cell-based; procedure, shortened: as §1
Jurkat [10] = assay: Cytotoxicity against human Jurkat T cells at <=100 uM after 48 hrs by MTT assay; type: functional, cell-based; procedure, shortened: as §1
Jurkat [11] = assay: Induction of apoptosis in human Jurkat T cells assessed as activation of caspase3 at 10 uM after 6 hrs relative to control; type: functional; procedure, shortened: as §3
Jurkat [12] = assay: Induction of apoptosis in human Jurkat T cells assessed as increase in DNA fragmentation at 10 uM after 6 hrs by ELISA relative to control; type: functional; procedure, shortened: as §2

Work on `COc1cc(O)c(C(=O)O[C@@H]2C[C@]3(C)[C@H]4[C@@H](O)C(C)(C)C[C@@]4(O)C=C(CO)[C@]23O)c(C)c1Cl` [MELLEOLIDE D] yielded a pIC50 (HCT-116 [1]) of less than 4.00, a pIC50 (Jurkat [2]) of less than 4.00 and a pIC50 (MCF7 [3]) of less than 4.00. The pIC50 (CCRF-CEM [4]) was 4.21.
In the case of `Cc1c2oc3c(C)ccc(C(=O)N[C@@H]4C(=O)N[C@H](C(C)C)C(=O)N5CCC[C@H]5C(=O)N(C)CC(=O)N(C)[C@@H](C(C)C)C(=O)O[C@@H]4C)c3nc-2c(C(=O)N[C@@H]2C(=O)N[C@H](C(C)C)C(=O)N3CCC[C@H]3C(=O)N(C)CC(=O)N(C)[C@@H](C(C)C)C(=O)O[C@@H]2C)c(N)c1=O` [DACTINOMYCIN] (I: T[dV]P[Sar][NMeV] / II: T[dV]P[Sar][NMeV]; ester I:1-I:C, II:1-II:C; linker I:N-II:N via Actinocin(1to9)), the “fold change (FC)” value (Jurkat [5]) was 4.3 and the “fold change (FC)” value (Jurkat [6]) was 5.7.
With `COc1cc(C)c(C(=O)O[C@@H]2C[C@]3(C)[C@H]4[C@@H](O)C(C)(C)C[C@@]4(O)C=C(CO)[C@]23O)c(O)c1` the Activity (MCF7 [7]) was “inactive”, the Activity (CCRF-CEM [8]) was “inactive” and the Activity (HCT-116 [9]) was “inactive”. For the same molecule, the Activity (Jurkat [10]) was “inactive”.
With `Cc1cc(O)cc(O)c1C(=O)O[C@@H]1C[C@]2(C)[C@H]3[C@@H](O)C(C)(C)C[C@@]3(O)C=C(CO)[C@]12O` the Activity (MCF7 [7]) was “inactive”, the Activity (CCRF-CEM [8]) was “inactive” and the Activity (HCT-116 [9]) was “inactive”. For the same molecule, the Activity (Jurkat [10]) was “inactive”.
In the case of `COc1cc(O)c(C(=O)O[C@@H]2C[C@@]3(C)C2=C(C=O)[C@@H](O)[C@@H]2CC(C)(C)C[C@@H]23)c(C)c1Cl` [ARNAMIAL], the “fold change (FC)” value (Jurkat [11]) was 18.1, the pIC50 (HCT-116 [1]) was 4.97 and the “fold change (FC)” value (Jurkat [12]) was 4.5. For the same molecule, the pIC50 (Jurkat [2]) was 5.41, the pIC50 (MCF7 [3]) was 4.81 and the pIC50 (CCRF-CEM [4]) was 5.05.
`Cc1cc(O)cc(O)c1C(=O)O[C@@H]1C[C@]2(C)[C@@H]3[C@H](C=C(C=O)[C@]12O)CC(C)(C)[C@@H]3O` gave a pIC50 (HCT-116 [1]) of less than 4.00, a pIC50 (Jurkat [2]) of 4.06 and a pIC50 (MCF7 [3]) of less than 4.00. It also gave a pIC50 (CCRF-CEM [4]) of 4.20.
Molecule `COc1cc(O)c(C(=O)O[C@@H]2C[C@]3(C)[C@H]4[C@@H](O)C(C)(C)C[C@@]4(O)C=C(C=O)[C@]23O)c(C)c1Cl` [MELLEDONAL C] has a pIC50 (HCT-116 [1]) of less than 4.00, a pIC50 (Jurkat [2]) of 4.23 and a pIC50 (MCF7 [3]) of less than 4.00. For the same molecule, the pIC50 (CCRF-CEM [4]) was 4.83.
In the case of `Cc1cc(O)cc(O)c1C(=O)O`, the Activity (MCF7 [7]) was “inactive”, the Activity (CCRF-CEM [8]) was “inactive” and the Activity (HCT-116 [9]) was “inactive”. For the same molecule, the Activity (Jurkat [10]) was “inactive”.
In the case of `Cc1cc(O)cc(O)c1C(=O)O[C@@H]1C[C@]2(C)[C@H]3[C@@H](O)C(C)(C)C[C@@]3(O)C=C(C=O)[C@]12O`, the Activity (MCF7 [7]) was “inactive”, the Activity (CCRF-CEM [8]) was “inactive” and the Activity (HCT-116 [9]) was “inactive”. For the same molecule, the Activity (Jurkat [10]) was “inactive”.
With `COc1cc(C)c(C(=O)O)c(O)c1` the Activity (MCF7 [7]) was “inactive”, the Activity (CCRF-CEM [8]) was “inactive” and the Activity (HCT-116 [9]) was “inactive”. For the same molecule, the Activity (Jurkat [10]) was “inactive”.

Source: ChEMBL document CHEMBL1154329, “Structure and cytotoxicity of arnamial and related fungal sesquiterpene aryl esters” (J Nat Prod, 2009)
